{"source": "ChEMBL document CHEMBL1142374", "about": "“Rational design of 4-amino-5,6-diaryl-furo[2,3-d]pyrimidines as potent glycogen synthase kinase-3 inhibitors” (Bioorg Med Chem Lett, 2008)", "key": {"[1]": {"molecular_target": "Glycogen synthase kinase-3 beta (Homo sapiens, UniProt P49841)", "sequence (P49841 whole entry)": "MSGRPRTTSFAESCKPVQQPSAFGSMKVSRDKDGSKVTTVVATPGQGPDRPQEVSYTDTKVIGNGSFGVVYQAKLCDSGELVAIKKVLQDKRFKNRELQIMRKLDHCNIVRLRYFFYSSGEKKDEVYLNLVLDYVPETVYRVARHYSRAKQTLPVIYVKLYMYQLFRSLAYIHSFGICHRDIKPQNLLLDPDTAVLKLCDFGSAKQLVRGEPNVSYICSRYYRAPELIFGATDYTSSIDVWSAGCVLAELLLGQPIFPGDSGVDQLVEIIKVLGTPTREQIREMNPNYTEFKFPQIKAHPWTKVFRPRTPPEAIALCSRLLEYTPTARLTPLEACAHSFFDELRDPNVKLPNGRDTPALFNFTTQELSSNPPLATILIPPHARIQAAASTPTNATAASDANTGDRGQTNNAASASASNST", "test": "Inhibition of human GSK3-beta by fluorescence anisotropy binding assay", "method_in_brief": "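Competitive fluorescence anisotropy binding against a fluorescently labelled inhibitor. Compound typically 24 pM–25 µM final, DMSO <3%. Equilibrated 60–180 min at ambient temperature; anisotropy read at ex 485/em 535 nm. Assay error ±0.2 log units.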"}, "[2]": {"molecular_target": "Cyclin-dependent kinase 2 (Homo sapiens) (UniProt P24941)", "test": "Inhibition of CDK2 at 10 uM"}, "[3]": {"test": "Inhibition of AMPK at 10 uM"}, "[4]": {"molecular_target": "Glycogen synthase kinase-3 beta (Rattus norvegicus, UniProt P18266)", "sequence (P18266 whole entry)": "as the sequence (P49841 whole entry) above, with V240M, T390P, T392A, A400T, T402A counted along it", "test": "Inhibition of rat GSK3-beta in L6 cells assessed as accumulation of glycogen", "format": "cell-based"}, "[5]": {"test": "Inhibition of PKA at 10 uM"}, "[6]": {"molecular_target": "RAC-alpha serine/threonine-protein kinase (Homo sapiens) (UniProt P31749)", "sequence (P31749 whole entry)": "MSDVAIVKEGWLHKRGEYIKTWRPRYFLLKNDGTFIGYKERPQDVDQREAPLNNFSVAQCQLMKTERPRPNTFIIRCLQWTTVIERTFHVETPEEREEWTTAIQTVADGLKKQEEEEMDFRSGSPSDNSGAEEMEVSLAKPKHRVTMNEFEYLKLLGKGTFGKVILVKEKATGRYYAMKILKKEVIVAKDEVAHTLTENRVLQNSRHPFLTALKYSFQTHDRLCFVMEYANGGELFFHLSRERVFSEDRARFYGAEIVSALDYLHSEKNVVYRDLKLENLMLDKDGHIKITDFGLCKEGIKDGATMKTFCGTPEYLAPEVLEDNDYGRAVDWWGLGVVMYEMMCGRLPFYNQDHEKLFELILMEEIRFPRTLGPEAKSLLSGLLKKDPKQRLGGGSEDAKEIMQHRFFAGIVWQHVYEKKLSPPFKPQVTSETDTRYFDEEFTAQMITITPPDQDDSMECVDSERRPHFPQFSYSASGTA", "test": "Inhibition of PKBa at 10 uM"}, "[7]": {"molecular_target": "T1, Serine/threonine-protein kinase Chk1 (Homo sapiens) (UniProt O14757)", "T1 sequence (whole entry)": "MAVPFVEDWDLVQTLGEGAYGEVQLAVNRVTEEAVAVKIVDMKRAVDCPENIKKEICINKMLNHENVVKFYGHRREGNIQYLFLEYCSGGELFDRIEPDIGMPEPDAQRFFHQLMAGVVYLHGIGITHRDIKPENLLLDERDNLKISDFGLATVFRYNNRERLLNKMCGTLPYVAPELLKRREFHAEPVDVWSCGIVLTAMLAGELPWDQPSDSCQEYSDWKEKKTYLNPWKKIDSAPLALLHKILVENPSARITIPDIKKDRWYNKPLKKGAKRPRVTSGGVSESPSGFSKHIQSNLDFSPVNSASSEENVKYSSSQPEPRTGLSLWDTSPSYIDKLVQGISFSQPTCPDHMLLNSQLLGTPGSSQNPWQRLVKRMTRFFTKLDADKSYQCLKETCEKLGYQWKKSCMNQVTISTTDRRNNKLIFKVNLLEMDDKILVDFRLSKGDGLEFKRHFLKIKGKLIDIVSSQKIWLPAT", "test": "Inhibition of CHK1 at 10 uM"}, "[8]": {"molecular_target": "Dual specificity mitogen-activated protein kinase kinase 1 (Homo sapiens) (UniProt Q02750)", "sequence (Q02750 whole entry)": "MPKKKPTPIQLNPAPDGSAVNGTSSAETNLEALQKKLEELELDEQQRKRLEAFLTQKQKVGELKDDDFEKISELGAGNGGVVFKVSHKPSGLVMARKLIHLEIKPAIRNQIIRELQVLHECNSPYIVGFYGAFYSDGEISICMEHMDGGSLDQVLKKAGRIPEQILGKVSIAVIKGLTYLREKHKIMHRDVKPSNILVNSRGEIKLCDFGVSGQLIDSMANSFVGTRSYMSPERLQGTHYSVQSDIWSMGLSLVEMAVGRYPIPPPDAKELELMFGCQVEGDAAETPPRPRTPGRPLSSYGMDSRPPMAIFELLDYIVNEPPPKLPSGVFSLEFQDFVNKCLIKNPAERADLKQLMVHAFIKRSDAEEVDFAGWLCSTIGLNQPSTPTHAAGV", "test": "Inhibition of MEK1 at 10 uM"}, "[9]": {"test": "Inhibition of GSK3 at 10 uM"}, "[10]": {"molecular_target": "T2, Serine/threonine-protein kinase Sgk1 (Homo sapiens) (UniProt O00141)", "T2 sequence (whole entry)": "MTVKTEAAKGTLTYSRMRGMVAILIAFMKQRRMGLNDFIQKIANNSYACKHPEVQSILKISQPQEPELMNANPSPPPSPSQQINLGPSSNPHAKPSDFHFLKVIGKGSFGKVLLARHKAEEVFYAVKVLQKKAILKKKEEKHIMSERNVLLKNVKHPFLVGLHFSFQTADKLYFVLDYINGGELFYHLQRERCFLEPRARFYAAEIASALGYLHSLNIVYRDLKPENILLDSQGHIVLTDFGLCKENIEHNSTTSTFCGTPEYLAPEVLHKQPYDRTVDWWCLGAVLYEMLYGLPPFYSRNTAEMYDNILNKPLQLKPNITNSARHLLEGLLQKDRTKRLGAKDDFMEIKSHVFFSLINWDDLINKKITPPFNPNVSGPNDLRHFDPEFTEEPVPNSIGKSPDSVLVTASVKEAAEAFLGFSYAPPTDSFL", "test": "Inhibition of SGK at 10 uM"}, "[11]": {"test": "Inhibition of MAPK at 10 uM"}, "[12]": {"molecular_target": "Vascular endothelial growth factor receptor 2 (Homo sapiens, UniProt P35968)", "sequence (P35968 whole entry)": "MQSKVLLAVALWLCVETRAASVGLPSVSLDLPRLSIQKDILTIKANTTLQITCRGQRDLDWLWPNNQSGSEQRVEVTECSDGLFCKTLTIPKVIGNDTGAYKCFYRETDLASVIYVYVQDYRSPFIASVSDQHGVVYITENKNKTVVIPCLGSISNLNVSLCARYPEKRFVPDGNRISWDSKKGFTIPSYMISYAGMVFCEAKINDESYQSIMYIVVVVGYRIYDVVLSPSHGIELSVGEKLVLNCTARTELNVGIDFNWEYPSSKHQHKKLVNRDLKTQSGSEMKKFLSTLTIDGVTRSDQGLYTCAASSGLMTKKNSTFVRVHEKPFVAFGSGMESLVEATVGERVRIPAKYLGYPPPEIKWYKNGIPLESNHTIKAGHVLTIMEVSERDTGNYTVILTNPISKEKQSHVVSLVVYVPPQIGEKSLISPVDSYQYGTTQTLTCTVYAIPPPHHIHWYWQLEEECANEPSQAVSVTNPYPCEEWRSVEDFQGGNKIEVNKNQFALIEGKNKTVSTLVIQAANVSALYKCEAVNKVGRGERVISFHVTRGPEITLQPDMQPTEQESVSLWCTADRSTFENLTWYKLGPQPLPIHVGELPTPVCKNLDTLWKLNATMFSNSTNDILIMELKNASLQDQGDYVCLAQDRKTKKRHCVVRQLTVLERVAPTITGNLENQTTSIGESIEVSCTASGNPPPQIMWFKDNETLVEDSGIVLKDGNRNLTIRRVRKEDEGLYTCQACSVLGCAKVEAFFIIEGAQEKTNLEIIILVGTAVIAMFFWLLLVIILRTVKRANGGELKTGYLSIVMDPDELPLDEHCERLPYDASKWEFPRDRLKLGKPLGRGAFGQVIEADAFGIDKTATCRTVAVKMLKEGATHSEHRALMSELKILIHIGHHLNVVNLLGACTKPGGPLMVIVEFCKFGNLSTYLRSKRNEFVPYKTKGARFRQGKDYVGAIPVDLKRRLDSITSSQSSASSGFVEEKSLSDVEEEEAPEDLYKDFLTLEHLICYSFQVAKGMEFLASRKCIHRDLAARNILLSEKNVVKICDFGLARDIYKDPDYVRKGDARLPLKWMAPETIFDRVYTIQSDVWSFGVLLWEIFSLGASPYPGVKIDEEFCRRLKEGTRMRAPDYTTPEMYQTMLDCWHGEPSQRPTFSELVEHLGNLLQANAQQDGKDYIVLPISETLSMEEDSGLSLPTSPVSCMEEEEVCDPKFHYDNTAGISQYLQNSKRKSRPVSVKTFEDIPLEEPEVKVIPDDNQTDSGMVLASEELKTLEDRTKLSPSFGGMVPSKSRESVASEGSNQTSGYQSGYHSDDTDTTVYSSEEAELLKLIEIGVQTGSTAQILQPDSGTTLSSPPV", "test": "Inhibition of VEGFR2"}, "[13]": {"molecular_target": "Mitogen-activated protein kinase 8 (Homo sapiens) (UniProt P45983)", "sequence (P45983 whole entry)": "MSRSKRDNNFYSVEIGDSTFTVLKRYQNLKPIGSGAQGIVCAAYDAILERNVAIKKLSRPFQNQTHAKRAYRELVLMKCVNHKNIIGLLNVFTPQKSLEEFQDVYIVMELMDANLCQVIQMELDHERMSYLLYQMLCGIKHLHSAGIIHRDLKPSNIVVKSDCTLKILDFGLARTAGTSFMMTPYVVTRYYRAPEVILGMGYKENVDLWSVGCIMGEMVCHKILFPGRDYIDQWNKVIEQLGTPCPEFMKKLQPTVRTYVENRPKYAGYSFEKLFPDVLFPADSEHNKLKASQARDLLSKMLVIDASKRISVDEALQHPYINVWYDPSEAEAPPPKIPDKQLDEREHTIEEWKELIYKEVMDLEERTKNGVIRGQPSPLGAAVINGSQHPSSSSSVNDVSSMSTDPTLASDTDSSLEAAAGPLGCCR", "test": "Inhibition of JNK1 at 10 uM"}}}
{"smiles": "Nc1ncnc2oc(-c3cccnc3)c(-c3ccc(NC(=O)c4cccc(F)c4)cc3)c12", "values": [{"measurement": "IC50", "setting": "[1]", "result": 1590, "unit": "nM"}]}
{"smiles": "COc1ccc(-c2oc3ncnc(N)c3c2-c2ccc(NS(=O)(=O)c3ccccc3)cc2)cc1", "values": [{"measurement": "IC50", "setting": "[1]", "result": "> 15000", "unit": "nM"}]}
{"smiles": "Nc1ncnc2oc(-c3cccnc3)c(-c3ccc(NS(=O)(=O)c4ccccc4)cc3)c12", "values": [{"measurement": "inhibition", "setting": "[2]", "result": 27, "unit": "%"}, {"measurement": "inhibition", "setting": "[3]", "result": 44, "unit": "%"}, {"measurement": "EC50", "setting": "[4]", "result": 3200, "unit": "nM"}, {"measurement": "inhibition", "setting": "[5]", "result": -0, "unit": "%"}, {"measurement": "inhibition", "setting": "[6]", "result": 29, "unit": "%"}, {"measurement": "inhibition", "setting": "[7]", "result": 3, "unit": "%"}, {"measurement": "inhibition", "setting": "[8]", "result": -0, "unit": "%"}, {"measurement": "IC50", "setting": "[1]", "result": 30, "unit": "nM"}, {"measurement": "inhibition", "setting": "[9]", "result": 100, "unit": "%"}, {"measurement": "inhibition", "setting": "[10]", "result": 3, "unit": "%"}, {"measurement": "inhibition", "setting": "[11]", "result": 5, "unit": "%"}, {"measurement": "IC50", "setting": "[12]", "result": 1120, "unit": "nM"}, {"measurement": "inhibition", "setting": "[13]", "result": 7, "unit": "%"}]}
{"smiles": "CS(=O)(=O)Nc1ccc(-c2c(-c3cccnc3)oc3ncnc(N)c23)cc1", "values": [{"measurement": "IC50", "setting": "[1]", "result": 475, "unit": "nM"}]}
{"smiles": "COc1ccc(-c2oc3ncnc(N)c3c2-c2ccc(OC)cc2)cc1", "values": [{"measurement": "IC50", "setting": "[1]", "result": "> 15000", "unit": "nM"}]}
{"smiles": "CC(=O)Nc1ccc(-c2c(-c3cccnc3)oc3ncnc(N)c23)cc1", "values": [{"measurement": "IC50", "setting": "[1]", "result": 1630, "unit": "nM"}]}
{"smiles": "Nc1ncnc2oc(-c3cccnc3)c(-c3ccc(NS(=O)(=O)c4cccs4)cc3)c12", "values": [{"measurement": "IC50", "setting": "[1]", "result": 23, "unit": "nM"}]}
